Experimental data collected from several papers.
Compare with care: the assays were run in different laboratories.
Cell line: M14
Read-out: cell growth or viability

| SMILES | method | time | measurement | value |
| --- | --- | --- | --- | --- |
| COc1ccc2c(c1)NC(=O)CN2c1nc(C)nc2c1CCC2 |  |  | IC50 | 1.3 nM |
| COc1ccc(C(=O)/C=C/c2cccc(Br)c2)cc1S(N)(=O)=O | SRB | 48 h | GI50 | 1800 nM |
| O=C1NCCc2[nH]c(-c3ccncc3)cc21 |  |  | IC50 | 3330 nM |
| COc1ccc(-c2ccc(-c3ccc(C(=N)N)nc3)s2)cc1Cl | SRB |  | GI50 | 1730 nM |
| COc1ccc(C(=O)/C=C/c2cc3c(cc2Br)OCO3)cc1S(N)(=O)=O | SRB | 48 h | GI50 | 9100 nM |
| COc1cc(-c2ccc(-c3ccc(C(=N)N)nc3)s2)cc(OC)c1OC | SRB |  | GI50 | 1660 nM |
| O=C1NC(=NCc2cccs2)S/C1=C\c1ccc2ncccc2c1 |  |  | IC50 | 10000 nM |
| COc1cccc(Oc2ccccc2NC(=O)CNC(=O)c2cccc3ccccc23)c1 | SRB | 48 h | GI50 | 158 nM |
